Measurements of several laboratories.
Compare with care: the assays were run in different laboratories.
Target: Mitogen-activated protein kinase 14 (MAPK14, Homo sapiens, UniProt Q16539)

Structure (SMILES) | test | conditions | quantity | result
C=CC(=O)N1CCC([C@@H]2CCNc3c(C(N)=O)c(-c4ccc(Oc5ccccc5)cc4)nn32)CC1 | enzyme activity, inhibitor | 1 µM | inhibition | 1%
COc1ccc2oc(-c3ccc4nc(N)oc4c3)c/c(=N\c3ccccc3NC(=O)CCN)c2c1 | binding | 1 µM | remaining binding | 109%
COc1ccc2[nH]c3c4[nH]c5ccc(OC)cc5c4c4c(c3c2c1)C(=O)NC4=O | binding, competition with immobilised ligand | 1 µM | remaining binding | 87%
C#Cc1cnc(Nc2ccnc(CO)c2)nc1Nc1ccccc1S(C)(=O)=NC#N (stereo not drawn) | cell-free assay | 1 µM | remaining signal | 91%
N#Cc1ccc(NC(=O)Nc2ccccc2)cc1 | cell-free assay, competition with immobilised ligand | 25 µM | remaining binding | 79%
CCCCC(=O)Nc1ccc(-c2ccc3ncn(CCC)c(=O)c3c2)cn1 | binding, competition with immobilised ligand | 0.5 µM | remaining binding | 88%
C1=C/COCc2cc(ccc2OCCN2CCCC2)Nc2nccc(n2)-c2cccc(c2)COC/1 | cell-free assay | 0.1 µM | remaining signal | 89%
CN1CCN(C(=O)c2ccc(NC(=O)Nc3ccc(N(C)c4ccnc(Nc5ccc(CS(C)(=O)=O)cc5)n4)cc3)cc2)CC1 | binding, competition with immobilised ligand | 1 µM | remaining binding | 83%
CC#CC(=O)N1CCC[C@H]1c1nc(-c2ccc(C(=O)Nc3ccccn3)cc2)c2c(N)nccn12 | enzyme activity, inhibitor | 1 µM | inhibition | 0%
